Measured values: PubChem BioAssay
Calls of active or inactive are those of the source.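 The calls were made as follows, unless noted: active = visually confirmed hit in the image check and inhibition above 20%; inconclusive = visually confirmed hit but inhibition not above 20%; inactive = no visual hit in the image check.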

Assays:
[1] = inhibitors of TNFa-induced NFkB p65 translocation, primary screen, imaging, HUVEC, MLSMR starter and 10KST1 sets (AID 438;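 active = inhibition above 20% together with a positive visual image hit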;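 also: compound added about 3h40 before a 20 min TNFalpha stimulation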;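 as to inhibition: signal is the nuclear over cytoplasmic p65 intensity ratio per well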); details: HUVEC TNFa-induced p65 nuclear translocation; cell count: measured here: nuclei count (cytotoxicity indicator), at 2.08 µM; inhibition: at 2 µM, stronger effect = higher value, 0% TNFa-plus-vehicle, 100% no-TNFa wells
[2] = inhibitors of E-selectin induction by TNFa, primary screen, imaging, HUVEC, immunofluorescence, MLSMR starter and 10KST1 sets (AID 487); details: HUVEC TNFalpha-induced E-selectin immunofluorescence imaging, at 2 µM; inhibition: stronger effect = higher value; nuclei count: measured here: cell number, toxicity;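 as to inhibition: signal is fraction of cell area covered by stained E-selectin grains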;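 as to nuclei count: 100% = median nuclei count of all wells on the same plate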
[3] = DUSP6 inhibitors restoring Erk phosphorylation by chemical complementation, primary imaging in DUSP6-transfected HeLa (AID 609;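 active = compounds giving at least 50% inhibition in the cell-based MKP-3 phosphatase rescue imaging test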;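 as to inhibition: phospho-Erk level distribution per well compared with pooled transfected vehicle control wells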); details: HeLa MKP-3 transfected, phospho-Erk imaging KS statistic, at 10 µM, cells stimulated with TPA for 15 min
[4] = biological target: Dual specificity protein phosphatase 6 (Homo sapiens) (UniProt Q16828); assay: as above; details: HeLa MKP-3 transfected, phospho-Erk imaging KS statistic; at 10 µM; stronger effect = higher value; cells stimulated with TPA for 15 min
[5] = biological target: Voltage-gated potassium channel subunit beta-2 (Rattus norvegicus) (UniProt P62483); assay: KvBeta enzyme negative modulators, primary screen, biochemical, NADPH fluorescence (AID 622;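 active = fluorescence slope higher than the sample average by over 3 SD, cut at about -0.22 in these data, passing the limit was not always enough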;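 also: slope of raw intensity against log time taken from 70 to 1610 s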); details: recombinant KvBeta, 4-cyanobenzaldehyde reduction, at 10 µM, stronger effect = higher value
[6] = biological target: Voltage-gated potassium channel subunit beta-2 (Rattus norvegicus) (UniProt P62483); assay: KvBeta positive modulators, primary screen, biochemical, NADPH fluorescence (AID 623;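 active = NADPH fluorescence slope more negative than the mean of all samples by about 3 SD, 99.7% confidence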;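 also: fluorescence intensity change per second fitted from 20 to 320 s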); details: Recombinant KvBeta, NADPH fluorescence decrease slope, 10 min; at 10 µM; stronger effect = lower value
[7] = biological target: Alpha-2C adrenergic receptor (Homo sapiens) (UniProt P18825); assay: modulators of alpha2C/GIRK thallium flux, primary screen, cell-based, HEK293 alpha2C/GIRK1/2 (AID 624;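 active = fluorescence slope after compound addition differing from the mean of all screened samples at 99.7% confidence, in either direction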;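 also: slope of fluorescence ratio to pre-addition baseline per second over 15 to 24 s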); details: thallium flux BTC fluorescence, at 10 µM, actives lie on both sides
[8] = inhibitors of larval lipid processing in zebrafish, primary screen, whole organism, PED6 fluorescence, gall bladder and intestine (AID 686;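 active = a full or partial loss of lipid-probe fluorescence in the fish gall bladder, intestine or both, judged by eye; inactive = no fluorescence loss, or compound toxic to the fish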;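 also: larvae 5 to 7 days old with five fish per well; signal comes from phospholipase A2 cleavage of quenched PED6 carried via bile; overnight exposure to compound and PED6 before scoring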); details: Zebrafish larvae PED6 lipid processing, fluorescence scoring; screened at 20 µM (by protocol)
Summary of the method: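 system = live zebrafish larvae aged 5-7 days, whole organism | probe or stimulus = ingested quenched lipid PED6 at 100 nM | doses = 20 µM single dose | timing = overnight exposure | detection = fluorescence microscopy with visual scoring of gall bladder and intestine | read-out = visual per-well fluorescence inhibition score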

[9] = inhibitors of Chlamydomonas gravitaxis, primary screen, whole organism, Chlamydomonas reinhardtii, WT vs cilia-less mutant, absorbance, 96-well (AID 463189;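 active = inhibition at or above 50% relative to wild type and mutant plate controls; inactive = inhibition below 50%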;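 also: 0% = wild type cc124 cells in DMSO and 100% = ciliumless bld1 mutant cells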); details: OD600 absorbance, 2 days, at 10 µM, stronger effect = higher value
[10] = measured here: cell density z-score
[11] = measured here: nuclear c-Myc green intensity z-score
[12] = measured here: nuclear pErk red intensity z-score, stronger effect = higher value

Alpha-2C adrenergic receptor (Homo sapiens), sequence (P18825 whole entry, looked up): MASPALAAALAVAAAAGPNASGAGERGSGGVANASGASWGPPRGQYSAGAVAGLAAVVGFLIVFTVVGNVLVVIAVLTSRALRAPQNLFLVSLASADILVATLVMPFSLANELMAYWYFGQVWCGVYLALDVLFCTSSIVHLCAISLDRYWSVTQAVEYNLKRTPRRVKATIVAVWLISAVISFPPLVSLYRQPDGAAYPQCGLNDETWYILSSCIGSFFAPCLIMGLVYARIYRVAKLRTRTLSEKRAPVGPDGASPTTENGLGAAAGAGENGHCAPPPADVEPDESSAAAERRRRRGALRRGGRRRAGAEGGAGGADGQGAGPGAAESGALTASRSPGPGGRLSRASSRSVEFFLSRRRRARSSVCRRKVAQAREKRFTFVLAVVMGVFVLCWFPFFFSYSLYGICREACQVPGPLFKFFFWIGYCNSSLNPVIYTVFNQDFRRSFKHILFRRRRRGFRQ
Voltage-gated potassium channel subunit beta-2 (Rattus norvegicus), sequence (P62483 whole entry, looked up): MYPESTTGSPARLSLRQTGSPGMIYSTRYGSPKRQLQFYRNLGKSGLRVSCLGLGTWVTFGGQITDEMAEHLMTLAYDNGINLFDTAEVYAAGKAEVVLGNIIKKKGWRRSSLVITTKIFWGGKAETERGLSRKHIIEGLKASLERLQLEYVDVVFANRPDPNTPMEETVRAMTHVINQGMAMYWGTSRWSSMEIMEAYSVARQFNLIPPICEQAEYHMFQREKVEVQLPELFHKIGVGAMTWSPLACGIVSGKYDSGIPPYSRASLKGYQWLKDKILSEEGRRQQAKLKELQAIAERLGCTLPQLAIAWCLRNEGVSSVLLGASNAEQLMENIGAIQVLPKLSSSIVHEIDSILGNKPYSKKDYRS
Dual specificity protein phosphatase 6 (Homo sapiens), sequence (Q16828 whole entry, looked up): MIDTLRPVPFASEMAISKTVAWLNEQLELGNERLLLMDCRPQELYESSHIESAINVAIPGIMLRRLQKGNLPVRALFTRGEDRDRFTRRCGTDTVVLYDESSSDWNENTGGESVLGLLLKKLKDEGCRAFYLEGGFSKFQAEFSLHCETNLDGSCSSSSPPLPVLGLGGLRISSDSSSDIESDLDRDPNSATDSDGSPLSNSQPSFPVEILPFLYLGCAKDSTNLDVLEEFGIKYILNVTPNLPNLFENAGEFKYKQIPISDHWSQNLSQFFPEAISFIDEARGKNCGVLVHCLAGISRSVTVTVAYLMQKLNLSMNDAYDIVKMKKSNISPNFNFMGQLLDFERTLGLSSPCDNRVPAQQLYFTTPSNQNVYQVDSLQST

| SMILES | cell count [1] | inhibition [1] | inhibition [2] | nuclei count [2] | z-score [3, 10] | z-score [3, 11] | z-score [3, 12] | inhibition [4] | fluorescence slope [5] | NADPH fluorescence slope [6] | slope [7] | outcome [8] | inhibition [9] |
| --- | --- | --- | --- | --- | --- | --- | --- | --- | --- | --- | --- | --- | --- |
| COc1nc(N(C)S(=O)(=O)c2ccc(C)cc2)nc(C)c1Cl | 587 | -20% (inactive) | -69% (inactive) | 177% | -0.267 | -0.856 | 1.29 | 7.73% (inactive) | -0.362 (inactive) | -1.7e-05 (inactive) | 0.00412 (inactive) | inactive | -4.99% (inactive) |
| Cn1ncc(N=Cc2ccccc2)c1C(N)=O | 599 | 2.9% (inactive) | -32.8% (inactive) | 138% | -2.18 | 0.507 | 1.65 | 18.6% (inactive) | -0.54 (inactive) | -8.2e-05 (inactive) | 0.00589 (inactive) | inactive | -3.53% (inactive) |
| Cc1cccn2c(=O)c3cc(C#N)c(=N)n(Cc4ccncc4)c3nc12 | 604 | -18.3% (inactive) | -96.5% (inactive) | 165% | 0.463 | -1.24 | 0.303 | -4.27% (inactive) | -0.479 (inactive) | -4.2e-05 (inactive) | 0.00367 (inactive) | inactive | -9.33% (inactive) |
| O=S1(=O)C[C@@H](N2CCOCC2)[C@H](N2CCOCC2)C1 | 513 | 3.1% (inactive) | -110% (inactive) | 133% | -0.578 | 0.935 | 0.179 | -3.5% (inactive) | -0.462 (inactive) | -7.3e-05 (inactive) | 0.00558 (inactive) | inactive | 3.28% (inactive) |
| Cc1ccc(S(=O)(=O)NC(=O)NCc2ccc3c(c2)OCO3)cc1 | 396 | -2.3% (inactive) | -36.4% (inactive) | 91.6% | -0.395 | 0.582 | -0.563 | 5.57% (inactive) | -0.485 (inactive) | -0.000226 (inactive) | 0.00482 (inactive) | inactive | -10% (inactive) |
| COc1cc([C@@H]2[C@H]3CNCC=C3C(C#N)=C(N)C2(C#N)C#N)ccc1OC(C)C | 520 | -3.4% (inactive) | -13.2% (inactive) | 156% | -0.404 | -0.17 | -2.38 | 2.46% (inactive) | -0.251 (inactive) | 7.5e-06 (inactive) | 0.00559 (inactive) | inactive | -1.69% (inactive) |
| CCCCCSc1nc(O)cc(=O)[nH]1 | 366 | -1.9% (inactive) | -61.7% (inactive) | 116% | -1.75 | 1.21 | 0.475 | -0.624% (inactive) | -0.395 (inactive) | 1.3e-05 (inactive) | 0.00579 (inactive) | inactive | -10.7% (inactive) |
| C=CCn1cnc2c(c1=O)c1nc3ccccc3nc1n2-c1ccc(Cl)cc1 | 479 | -0.2% (inactive) | -57.8% (inactive) | 97.9% | 0.198 | -0.115 | -0.677 | 3.5% (inactive) | -0.489 (inactive) | -1.8e-05 (inactive) | 0.00468 (inactive) | inactive | 22.7% (inactive) |
| C=CCOC(=O)C1=C(C)NC(SCC(=O)N(CC)CC)=C(C#N)C1c1ccccc1 (stereo unspecified) | 348 | -0.8% (inactive) | -27.9% (inactive) | 140% | 1.19 | 0.414 | -0.822 | -0.584% (inactive) | -0.405 (inactive) | -1.3e-05 (inactive) | 0.00552 (inactive) | inactive | 4.36% (inactive) |
| C=CCn1c(=S)[nH]c2nc3c(cc2c1=O)CCCC3 | 546 | -1% (inactive) | -44.7% (inactive) | 112% | -0.436 | 2.14 | 0.929 | -7.28% (inactive) | -0.428 (inactive) | 4.7e-06 (inactive) | 0.0129 (inactive) | inactive | -0.142% (inactive) |
| CC(C)C(C(=O)Nc1ncn[nH]1)N1C(=O)c2ccccc2C1=O (stereo unspecified) | 520 | -7% (inactive) | -28.4% (inactive) | 121% | -1.38 | 0.141 | 1.7 | -4.27% (inactive) | -0.47 (inactive) | -7.2e-06 (inactive) | 0.0054 (inactive) | inactive | 0.44% (inactive) |
| CCOP(=O)(c1ccccc1)C1(C#N)CCCC1 (stereo unspecified) | 492 | -9.6% (inactive) | -215% (inactive) | 150% | -1.11 | -1.86 | 0.943 | -3.98% (inactive) | -0.513 (inactive) | -0.000169 (inactive) | 0.00467 (inactive) | inactive; toxic | 4.97% (inactive) |
| CCCCNC(=O)N(C)c1nncnc1C(=O)NC | 491 | -10.8% (inactive) | -190% (inactive) | 191% | 0.256 | -0.788 | 0.32 | -7.28% (inactive) | -0.37 (inactive) | -2.2e-05 (inactive) | 0.00552 (inactive) | inactive | -1.96% (inactive) |
| CCOC(=O)c1sc(-n2[nH]c(C)cc2=O)nc1C | 452 | -2.2% (inactive) | -23% (inactive) | 170% | 1.1 | -0.753 | 0.507 | -10.1% (inactive) | -0.398 (inactive) | -7e-05 (inactive) | 0.00502 (inactive) | inactive | -4.12% (inactive) |
| O=C(c1cncc(Br)c1)N1CCCc2ccccc21 | 517 | -1.1% (inactive) | 51.3% (inactive) | 97.5% | 0.808 | -0.814 | -0.316 | -7.86% (inactive) | -0.448 (inactive) | -1.4e-05 (inactive) | 0.00474 (inactive) | inactive | -3.67% (inactive) |
| Cc1cccc(OCC(=O)N2CCC(N3CCOCC3)CC2)c1 | 356 | -12.6% (inactive) | -156% (inactive) | 149% | 2.22 | -1.72 | 0.299 | 17% (inactive) | -0.406 (inactive) | -4.5e-05 (inactive) | 0.00455 (inactive) | inactive | 11.3% (inactive) |
| CCCCOC(=O)CSc1nc(N)c(C#N)c(-c2ccc(OC)cc2)c1C#N | 370 | -0.4% (inactive) | -58.5% (inactive) | 99.4% | -2.23 | 0.0198 | 1.46 | 3.66% (inactive) | -0.52 (inactive) | -6.6e-05 (inactive) | 0.00456 (inactive) | inactive | -17.4% (inactive) |
| O=C(NCCOCCOCCNC(=O)c1cccnc1)c1cccnc1 | 490 | 0.8% (inactive) | -165% (inactive) | 151% | -2.67 | -0.0249 | -0.654 | 34.8% (inactive) | -0.514 (inactive) | -7.5e-05 (inactive) | 0.00454 (inactive) | inactive | -5.31% (inactive) |
| CCn1c(SC(C)C(=O)O)nc2sc3c(c2c1=O)CCC3 (stereo unspecified) | 614 | -11.3% (inactive) | 46% (inactive) | 108% | 0.34 | -0.588 | -0.0983 | -2.29% (inactive) | -0.401 (inactive) | -3.8e-05 (inactive) | 0.0197 (active) | inactive | 7.74% (inactive) |
| CCOCCN(C(=O)COC)c1cccc(OC)c1 | 368 | 4.6% (inactive) | 19.2% (inactive) | 124% | 0.00474 | 0.972 | 0.0482 | -5.62% (inactive) | -0.321 (inactive) | 1.5e-05 (inactive) | 0.00531 (inactive) | inactive | -16.2% (inactive) |
| COc1ccc(/C(O)=C2/C(=O)C(=O)N(c3ncccn3)C2c2ccc(OC)c(OC)c2)cc1 (stereo unspecified) | 584 | -2.6% (inactive) | -34.9% (inactive) | 176% | -1.58 | 0.795 | 2.34 | 0.671% (inactive) | -0.352 (inactive) | -4.6e-05 (inactive) | 0.0049 (inactive) | inactive | 3.9% (inactive) |
| O=C1C(=O)N(CCN2CCOCC2)C(c2ccccn2)/C1=C(/O)c1ccc(F)cc1 (stereo unspecified) | 368 | -5.8% (inactive) | -3.3% (inactive) | 124% | -0.169 | 0.443 | -0.876 | 3.66% (inactive) | -0.392 (inactive) | -5.6e-05 (inactive) | 0.00569 (inactive) | inactive | 38.7% (inactive) |
| C=CCN(C(=O)CCC(=O)O)C1CC(=O)N(c2ccc(OCCC)cc2)C1=O (stereo unspecified) | 454 | -10.8% (inactive) | -213% (inactive) | 223% | 0.015 | -1.26 | -0.0284 | -2.29% (inactive) | -0.384 (inactive) | -2.5e-05 (inactive) | 0.00464 (inactive) | inactive | 6.01% (inactive) |
| O=C(c1ccccc1)C(CCC(CN1CCOCC1)C(=O)c1ccccc1)CN1CCOCC1 (stereo unspecified) | 588 | -0.1% (inactive) | -9.4% (inactive) | 109% | 0.046 | -0.626 | 1.7 | 1.75% (inactive) | -0.59 (inactive) | -1.8e-05 (inactive) | 0.00635 (inactive) | inactive | 24.8% (inactive) |
| CN(C)CCCN1C(=O)C(O)=C(C(=O)c2cc3ccccc3o2)C1c1ccccc1 (stereo unspecified) | 454 | 2.5% (inactive) | -61.8% (inactive) | 132% | -0.256 | 0.437 | -0.536 | 6.04% (inactive) | -0.418 (inactive) | -5.3e-05 (inactive) | 0.00564 (inactive) | inactive | -3.04% (inactive) |
| Fc1cnc(N2CCOCC2)nc1NCc1ccccc1 | 649 | -2.3% (inactive) | 32.4% (inactive) | 156% | -0.315 | 0.582 | 0.114 | 6.51% (inactive) | -0.388 (inactive) | -5.9e-05 (inactive) | 0.00592 (inactive) | inactive | 0.319% (inactive) |
| Nc1[nH]nc2nc(NCc3ccccc3)c3c(c12)CCN(Cc1ccccc1)C3 | 638 | -12.3% (inactive) | 20% (inactive) | 190% | 1.59 | -1.42 | -0.833 | 15.1% (inactive) | -0.502 (inactive) | -6.3e-05 (inactive) | 0.00406 (inactive) | inactive | 6.13% (inactive) |
